# From PubChem
# The list is not random: actives were taken first. Their share in the collection is about 3.3%.
# Granule exo inh: blocks lytic granule exocytosis | TALL-104 LAMP-1 surface exposure, flow cytometry; cells stimulated with thapsigargin and PMA | inhibition, % at 10 µM | hit rate 0.66% among 360,000 | AID 651702;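 active means inhibition above about 55%, limit read from the data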
# ATG4B inh: blocks human ATG4B protease cleavage of LC3 substrate. Q9Y4P1. ATG4B cleavage of LC3-PLA2, NBD-HPC fluorescence, 1 h. inhibition, % at 8.33 µM. hit rate 0.51% among 340,000; in the data active means inhibition above about 40%
# Myeloid diff 2: myeloid differentiation induction; ER-HoxA9 myeloid progenitors, lysozyme-GFP differentiation, flow cytometry; calls only at 10 µM; hit rate 1% among 360,000; AID 624256;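 active means normalized GFP-positive differentiation at or above the plate's own cutoff, the solvent-only control mean plus 3 SD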;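 further: cells exposed to compound for four days before flow analysis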
# NRP1-CendR mod: NRP-1/CendR interaction modulation | hit rate 0.85% among 360,000 | FAM-RPARPAR peptide binding to NRP-1, fluorescence polarization | AID 602438 | inhibition, % at 25 µM | O14786;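 active means inhibition or corrected inhibition above about 18%, plus a signal ratio from 0.5 to 1.5, limit read from the data, passing the limit was not always enough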
# ABCB6 inh 2: inhibitors of human ABC transporter ABCB6. Q9NP58. K562-ABCB6 porphyrin accumulation, flow cytometry, 1 h; active compounds read low. fluorescence ratio to DMSO, % at 10 µM. hit rate 0.19% among 360,000. AID 602162;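 active means fluorescence ratio to DMSO below 75%, the collection mean minus 3 SD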;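 further: signal is porphyrin accumulated inside mitochondria; 100% equals median channel fluorescence of DMSO control wells; lower ratio means ABCB6 inhibition with less porphyrin fluorescence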
# Target sequence (Q9NP58 whole entry, looked up): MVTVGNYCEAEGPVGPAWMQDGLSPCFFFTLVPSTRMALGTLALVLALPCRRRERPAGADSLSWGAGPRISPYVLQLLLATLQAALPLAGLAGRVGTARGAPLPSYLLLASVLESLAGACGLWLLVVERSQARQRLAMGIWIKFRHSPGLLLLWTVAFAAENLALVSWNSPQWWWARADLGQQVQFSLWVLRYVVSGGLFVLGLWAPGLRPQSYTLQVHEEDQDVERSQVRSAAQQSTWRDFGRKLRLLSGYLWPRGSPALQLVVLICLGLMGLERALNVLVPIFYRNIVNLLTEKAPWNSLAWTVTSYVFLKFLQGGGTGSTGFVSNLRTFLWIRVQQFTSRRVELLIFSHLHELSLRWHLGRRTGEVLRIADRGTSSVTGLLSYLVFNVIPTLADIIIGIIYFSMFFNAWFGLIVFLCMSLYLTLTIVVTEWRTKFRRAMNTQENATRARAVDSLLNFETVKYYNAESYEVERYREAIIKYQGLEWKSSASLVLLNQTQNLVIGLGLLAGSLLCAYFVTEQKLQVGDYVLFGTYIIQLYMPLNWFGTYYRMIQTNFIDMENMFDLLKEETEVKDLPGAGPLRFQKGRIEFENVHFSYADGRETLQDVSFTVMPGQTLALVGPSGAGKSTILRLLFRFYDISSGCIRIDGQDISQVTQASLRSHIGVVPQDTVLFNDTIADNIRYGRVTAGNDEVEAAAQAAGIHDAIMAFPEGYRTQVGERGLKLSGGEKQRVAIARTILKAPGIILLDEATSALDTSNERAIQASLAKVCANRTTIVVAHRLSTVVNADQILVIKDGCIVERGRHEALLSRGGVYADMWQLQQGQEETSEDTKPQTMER
# Arr AP2 block: inhibitors of human beta-arrestin and AP2 interaction; inhibition, % at 10 µM; FITC-arrestin peptide / GST-AP2 beads, flow cytometry; AP2 beta2 appendage carries R879A mutation; AID 504490; hit rate 0.31% among 340,000;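 active means inhibition above a set limit, near 3 SD of compounds lacking own fluorescence, cut at about 54% in these data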;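 further: plate controls were DMSO wells for no effect and 5 µM unlabelled arrestin peptide for full effect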
#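 System: GST-AP2 R879A glutathione beads; medium: PBS, Tween 20 0.05%, BSA 0.1%; reagent: fluorescein-tagged arrestin peptide at 50 nM final; schedule: pre-incubation 12 min, peptide binding 1 h, room temperature; detection: flow cytometry, FL1 (488/535 nm); read-out: inhibition as reduced fluorescein signal on beads, percent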
# An asterisk follows results filed as active; i = inactive; . = no result given; + = active, no number.
SMILES,Granule exo inh,ATG4B inh,Myeloid diff 2,NRP1-CendR mod,ABCB6 inh 2,Arr AP2 block
O=C(CNc1cccc([N+](=O)[O-])c1)N/N=C/c1ccc([N+](=O)[O-])o1,-1,-1,+,-4,103,2
CCOc1ccc(NC(=O)NNC(=O)COc2ccc3ccccc3c2)cc1,-2,-8,i,13,103,-2
CN(C)S(=O)(=O)c1cccc(NC(=O)c2sccc2-c2ccccc2)c1,0,-5,+,7,96,1
COc1ccc(CCN2C(=O)CC(NNc3ccc([N+](=O)[O-])cc3)C2=O)cc1OC (stereo unspecified),1,-14,+,3,96,14
NS(=O)(=O)c1ccc(NC(=O)C2(c3ccccc3)CCCC2)cc1,2,-11,i,3,93,8
c1ccc(COc2cncc(-c3cccnc3)c2)cc1,-2,0,i,5,95,8
COc1ccc(S(=O)(=O)Nc2ccccc2)cc1,-3,-3,i,-4,98,5
Cc1c(N=C/C=C2\N(C)c3ccccc3C2(C)C)c(=O)n(-c2ccccc2)n1C,1,-2,i,-5,105,29
COc1ccccc1C(=O)Nc1nc(-c2ccc(S(=O)(=O)N3CCOCC3)cc2)cs1,65*,-18,i,2,90,18
COc1cc(CN2CCN(c3ccccc3C)CC2)cc([N+](=O)[O-])c1O,-3,3,i,-4,97,1
c1ccc(Nc2ncnc3c2oc2ccccc23)cc1,4,1,i,24*,84,-7
CC/C(=N\NC(=O)c1ccc(Br)cc1)c1ccccc1,-1,-4,i,-2,103,-11
CCC(=O)OC1(C)C(=O)C=C2C=C(c3ccsc3)OC=C2C1=O (stereo unspecified),2,82*,i,-55,106,28
COC(=O)c1cccc(NC(=S)NCCC2=CCCCC2)c1,10,-4,i,36*,102,2
O=S(Cc1ccc(Cl)cc1)CC(O)(c1ccccc1)c1ccccc1 (stereo unspecified),-2,6,i,-6,94,12
Cc1ccc(NC(=O)C(C)OC(=O)c2ccc(NC(=O)CC#N)cc2)cc1S(=O)(=O)N1CCOCC1 (stereo unspecified),0,-4,i,-1,94,-2
CCOC(=O)/C(N=Nc1c(C)n(C)n(-c2ccccc2)c1=O)=C(/O)c1ccccc1,-1,6,i,32*,94,14
CC1=C/C(=C(/c2cc(C)c(O)c(Br)c2)c2ccccc2S(=O)(=O)O)C=C(Br)C1=O,-5,9,i,40*,98,31
O=C(CN1CCOCC1)Nc1cccc(Br)c1,2,-11,i,-17,100,6
C/C(N)=C(/C#N)C(=O)CSc1nc2ccccc2c(=O)n1-c1ccccc1C,2,-2,i,0,99,2
Cc1cc(S(=O)(=O)NCc2ccc(N3CCN(C)CC3)cc2)c(C)s1,-1,2,i,4,101,9
c1ccc2c(C[C@@H]3CNCCN3CC3CCCCC3)cccc2c1,-7,-8,+,12,99,22
COc1cccc(Nc2nc(C(N)c3ccccc3)cs2)n1 (stereo unspecified),3,.,+,-4,95,.
COc1ccccc1C(=O)Nc1ccc2c(c1)nc1n2CCN(C2CCCCC2)C1,-1,9,+,-6,104,-6
Cc1nc2ccccc2c(=O)n1NCc1cccs1,0,4,i,8,96,0
COc1cc(O)c2c(c1)OC(C)(C)CC2=O,0,-17,i,5,98,-3
N#C/C(=C\c1ccccc1O)C(=O)Nc1ccccn1,-4,5,i,-3,107,0
